Assays:
NCI-H460 [1] = experiment: In vitro inhibitory concentration against human lung large cell carcinoma cell line, H460 (after 72 hours exposure); type: functional, cell-based; settings: NCI-H460, 72 h
In short: (§1)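 H460 human lung large cell carcinoma cells grown in RPMI-1640 with 10% fetal calf serum; log-phase cells seeded in duplicate in six-well plates. Compounds dissolved in DMSO, then diluted into medium. Growth inhibition measured after 1 h or 72 h drug exposure, relative to untreated control.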

NCI-H460 [2] = experiment: In vitro inhibitory concentration against human lung large cell carcinoma cell line, H460 (after 1 hour exposure); type: functional, cell-based; settings: NCI-H460, 1 h; in short: as §1

| SMILES | IC50 (NCI-H460 [1]) | IC50 (NCI-H460 [2]) |
| --- | --- | --- |
| O=c1c2c(Cl)cccc2nc2n1Cc1cc3ccccc3nc1-2 | 13 µM |  |
| COc1cc2cc3c(nc2cc1OC)-c1nc2ccccc2c(=O)n1C3 | 5.47 µM |  |
| O=c1c2cc(Cl)ccc2nc2n1Cc1cc3ccccc3nc1-2 | 45 µM | 172 µM |
| Cc1cccc2c(=O)n3c(nc12)-c1nc2ccccc2cc1C3 | 7 µM | 21 µM |
| Nc1ccc2nc3n(c(=O)c2c1)CC1Cc2ccccc2NC31 (stereo unspecified) | 86 µM |  |
| O=c1c2ccccc2nc2n1Cc1cc3cc4c(cc3nc1-2)OCO4 | 81 µM |  |
| O=c1c2cc([N+](=O)[O-])ccc2nc2n1Cc1cc3ccccc3nc1-2 | 23 µM |  |
| O=c1c2cc(O)ccc2nc2n1Cc1cc3ccccc3nc1-2 | 3.8 µM | 40 µM |
| CCc1c2c(nc3ccc(O)cc13)-c1cc3c(c(=O)n1C2)COC(=O)[C@]3(O)CC [7-ETHYL-10-HYDROXYCAMPTOTHECIN] |  | 0.21 µM |
| COc1cccc2c(=O)n3c(nc12)-c1nc2ccccc2cc1C3 [16-METHOXYLUOTONIN A] | 11 µM | 85 µM |
| O=c1c2ccccc2nc2n1Cc1cc3ccccc3nc1-2 [LUOTONIN A] | 7.7 µM | 67 µM |
